The nature of data set [1]: melting temperature; fluorescence melt of hairpins on a sequencing array, two-state fit, raised by 9.35 °C to match UV melts. To be noted: sodium 0.088 M. Put shortly: (§1)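 Melting temperature and folding enthalpy were obtained by bootstrapped two-state fitting. Fits used Cy3 fluorescence of library hairpins with annealed Cy3 and quencher oligos on a sequenced MiSeq flow cell, imaged in 50 mM Na-HEPES pH 8.0, 25 mM NaCl in 2.5 °C steps up to 60 °C and normalised to pre-quench Cy3 and control constructs. Four replicates were combined by inverse-variance weighting, and fitted temperatures were raised by 9.35 °C to match UV melts.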

The nature of data set [2]: folding enthalpy; higher = less favourable; fluorescence melt of hairpins on a sequencing array, two-state fit. To be noted: sodium 0.088 M. Put shortly: as §1

Turning to GGAGTCGAAAGACTCTCC ((((((....)))..))), the Tm in data set [1] stood at 51.6 °C. In data set [2], the folding enthalpy is -10.2 kcal/mol.

With GGAGTGCGAAAGCAGTCC (((.(((....))).))), in data set [1], the Tm was 65.8 °C. Moreover, the folding enthalpy in data set [2] is -30.1 kcal/mol.

For the sequence GGAGTGGAAACACTCC ((((((....)))))), the Tm in data set [1] was 63.2 °C. Moreover, in data set [2], the folding enthalpy was -33 kcal/mol.

In the case of GGAGTGGGAAACCGCTTC (.((.((....)).)).), the Tm in data set [1] was found to be 38 °C. Moreover, the folding enthalpy in data set [2] was -25.7 kcal/mol.

Consider GGAGTTCGAAAGAAGTCC (((.(((....))).))), for which the Tm in data set [1] stood at 54.1 °C. For the same sequence, in data set [2], the folding enthalpy is -41.3 kcal/mol.

In the case of GGAGTTGGAAACAACCCC ((.((((....)))).)), the Tm in data set [1] came out at 43.5 °C. For the same sequence, the folding enthalpy in data set [2] is -22.8 kcal/mol.

As for GGAGTTGGAAACGACTCC (((((.(....).))))), in data set [1], the Tm stood at 54.9 °C. Moreover, the folding enthalpy in data set [2] is -23.2 kcal/mol.

Regarding GGAGTTGGAAACGACTTC (.(((.(....).))).), in data set [1], the Tm is 59.7 °C. Further, in data set [2], the folding enthalpy is -35.4 kcal/mol.

Take GGATAACGAAAGTTTTCC (((.(((....))).))): the Tm in data set [1] turned out to be 43.7 °C. For the same sequence, in data set [2], the folding enthalpy is -27.6 kcal/mol.

Regarding GGATAAGCGAAAGCTTCC (((..(((....)))))), the Tm in data set [1] came to 35.5 °C. Moreover, the folding enthalpy in data set [2] was -12.4 kcal/mol.

For the sequence GGATACCGAAAGGTTCC (((.(((....)))))), in data set [1], the Tm was 49.3 °C. Besides, in data set [2], the folding enthalpy was -25.6 kcal/mol.

For GGATACGAAAGTACATCC ((((((....)))..))), the Tm in data set [1] stood at 34.5 °C. Also, the folding enthalpy in data set [2] was -17.1 kcal/mol.

As for GGATACGAAAGTACTCC ((((((....))).))), in data set [1], the Tm was 37.9 °C. The folding enthalpy in data set [2] is -22.9 kcal/mol.

Regarding GGATACGAAAGTACTTCC ((((((....)))..))), the Tm in data set [1] stood at 34.8 °C. Besides, the folding enthalpy in data set [2] was -17.1 kcal/mol.

For GGATACGAAAGTAGTCC ((((((....))).))), in data set [1], the Tm came to 40.4 °C. For the same sequence, the folding enthalpy in data set [2] is -20.6 kcal/mol.

Consider GGATACGAAAGTATTTCC ((((((....)))..))), for which the Tm in data set [1] was found to be 28.1 °C. Further, the folding enthalpy in data set [2] was -24.9 kcal/mol.

Regarding GGATACGGAAACGTGTTC (.(.(((....))).).), the Tm in data set [1] is 32.2 °C. In addition, the folding enthalpy in data set [2] is -18.8 kcal/mol.

For the sequence GGATAGCCGAAAGGCTCC (((..(((....)))))), the Tm in data set [1] stood at 38.1 °C. The folding enthalpy in data set [2] was -9.11 kcal/mol.

As to GGATAGCGAAAGCTTTCC (((.(((....))).))), in data set [1], the Tm is 49.3 °C. For the same sequence, the folding enthalpy in data set [2] is -29.7 kcal/mol.

As for GGATAGGGAAACCCATCC ((((.((....)).)))), in data set [1], the Tm worked out at 39.8 °C. Moreover, in data set [2], the folding enthalpy is -29.4 kcal/mol.

With GGATAGGGAAACTTATCC (((((.(....).))))), in data set [1], the Tm was determined as 35.7 °C. Further, the folding enthalpy in data set [2] is -30.3 kcal/mol.

As for GGATATCGAAAGATTTCC (((.(((....))).))), the Tm in data set [1] is 41.5 °C. In data set [2], the folding enthalpy is -30.9 kcal/mol.

In the case of GGATCACGAAAGTGGTCC (((.(((....))).))), the Tm in data set [1] turned out to be 60.4 °C. The folding enthalpy in data set [2] is -33.7 kcal/mol.

With GGATCCACGAAAGTGTCC (((..(((....)))))), the Tm in data set [1] stood at 28.4 °C. Moreover, the folding enthalpy in data set [2] is -12.4 kcal/mol.

For GGATCCGAAAGGAACTCC ((((((....)))..))), the Tm in data set [1] was 34.7 °C. In addition, the folding enthalpy in data set [2] is -13.3 kcal/mol.

With GGATCCGAAAGGAAGTCC ((((((....)))..))), the Tm in data set [1] turned out to be 29.5 °C. Moreover, in data set [2], the folding enthalpy is -10.1 kcal/mol.

Regarding GGATCCGAAAGGAGGTCC ((((((....)))..))), the Tm in data set [1] amounted to 32.9 °C. For the same sequence, the folding enthalpy in data set [2] was -14.9 kcal/mol.

Turning to GGATCCGAAAGGATATCC ((((((....)))..))), the Tm in data set [1] was found to be 40.7 °C. Further, the folding enthalpy in data set [2] is -15.2 kcal/mol.

In the case of GGATCCGGAAACGGGTCC (((.(((....))).))), in data set [1], the Tm came to 59.4 °C. In addition, the folding enthalpy in data set [2] is -43.7 kcal/mol.

For the sequence GGATCCGGAAACGGGTTC (.(.(((....))).).), the Tm in data set [1] is 38 °C. In addition, the folding enthalpy in data set [2] is -16.8 kcal/mol.

On to GGATCCTCGAAAGAGTCC (((..(((....)))))), for which the Tm in data set [1] worked out at 23.6 °C. Besides, the folding enthalpy in data set [2] was -12.3 kcal/mol.

GGATCGCGAAAGCGCTCC (((.(((....))).))): in data set [1], the Tm came out at 54.2 °C. Further, the folding enthalpy in data set [2] is -25.3 kcal/mol.

On to GGATCGGGAAACCAATCC ((((.((....)).)))), for which the Tm in data set [1] worked out at 38.2 °C. For the same sequence, in data set [2], the folding enthalpy is -29.6 kcal/mol.

As to GGATCTACGAAAGTATCC (((..(((....)))))), the Tm in data set [1] turned out to be 32.9 °C. Moreover, in data set [2], the folding enthalpy is -11.3 kcal/mol.

Consider GGATCTTCGAAAGAATCC (((..(((....)))))), for which the Tm in data set [1] came to 25.8 °C. The folding enthalpy in data set [2] is -10.7 kcal/mol.

Take GGATGAGCGAAAGCTTCC (((..(((....)))))): in data set [1], the Tm was found to be 39.4 °C. Moreover, in data set [2], the folding enthalpy is -11.4 kcal/mol.

For the origin of these results see the array DNA melting data of Ke et al. (doi:10.1101/2024.01.08.574731).
